Reference: publication PMC5704914 (Biochemistry, 2017)
Entries after “also recorded” stand apart in the source; their conditions may differ.

Experiments:
[1] = test system: surface expression of CaV1.2 (α11.2) in HEK293T/17 cells; test: Flow cytometry of surface anti-HA staining of α11.2 in HEK293T/17 cells; type: cell-based, rat; settings: N=5–7; for reduction in surface labeling of HA-epitope: relative to WT channel labeling
Procedure, shortened: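 HEK293T/17 cells were co-transfected 1:1:1 with α2δ1, β2a and CFP-HA-α11.2 (HA in the domain II S5-H5 extracellular loop) by calcium phosphate, with medium changed at 7 h. At 22 h, Accutase-detached, trypan-blue-counted live cells (6×10^6) were stained on ice for 1 h in the dark ± 2.5 μg/mL Alexa 647 anti-HA, then given 1 μg/mL PI. 50,000 PI-negative singlets were collected; HA-positive percentage of CFP-positive cells was normalized to WT.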

[2] = test system: surface expression of CaV1.2 (α11.2) in HEK293T/17 cells; test: Cell surface biotinylation of HA-tagged α11.2 in HEK293T/17 cells; type: cell-based, rat; settings: NeutrAvidin pull-down, immunoblot, normalized to WT; N=7–13
Procedure, shortened: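 HEK293T/17 cells co-transfected 1:1:1 (calcium phosphate) with α2δ1, β2a and WT or mutant CFP-HA-α11.2; medium changed at 7 h, Accutase-detached at 22 h, >95% trypan-blue-negative. 6×10^6 cells surface-labelled with 0.4 mg/mL sulfo-NHS-LC-biotin, 30 min on ice, pH 7.8; glycine-quenched, RIPA-lysed. 250 μg lysate on NeutrAvidin beads, 2 h, 4°C. Immunoblot for HA, loop II/III, GAPDH and α-tubulin; ECL exposures kept linear.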

CaV1.2 = test: Whole-cell Ba2+ current recording in HEK293T/17 cells; type: cell-based, rat α11.2, rat β2a, rabbit α2δ1; settings: for Erev (equilibrium/reversal potential) / Gmax (maximum conductance) / V1/2 (half-activation voltage): Boltzmann IV fit; for Erev (equilibrium/reversal potential) / Gmax (maximum conductance) / V1/2 (half-activation voltage) / current density relative to WT: N=6–7; for V1/2 (half-activation voltage): *** p<0.001 vs WT; for current density relative to WT: at 20 mV, ANOVA, Tukey and Bonferroni; for shift of V1/2 relative to WT: shift towards more depolarized levels
Procedure, shortened: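 HEK293T/17 cells on poly-L-lysine coverslips were transfected 1:1:1 with β2a, α2δ1 and HA/CFP-tagged WT or mutant α11.2 (Lipofectamine 2000). Whole-cell Ba2+ currents were taken 48–72 h later from CFP-positive cells, held at −70 mV and stepped from −40 to +80 mV in 10 mV increments, with P/4 leak subtraction. Currents were capacitance-normalized, I–V curves Boltzmann-fitted, and data given as mean ± S.E.M. (ANOVA, Tukey/Bonferroni). Cells came from ≥3 independent transfections.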

L-type channel = settings: ref [71], [72]; cited from earlier work
apoCaM = apoCaM (Homo sapiens, UniProt P0DP23); test: Fluorescence polarization, binding of IQ domain-derived peptides to apoCaM; settings: FP assay, relative to WT peptide
Procedure, shortened: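 Wild-type or mutant α11.2 IQ peptides (AAs 1644-1668), N-terminally fluorescein-labelled, at 1 μM final, were mixed with twofold serial dilutions of untagged purified apoCaM starting from 100 μM. Polarization was read after ≥45 min (ex 485/20, em 528/20) and normalized to fractional binding. Kd came from fitting Y = B*X/(Kd + X); error bars are SD.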

[3] = test system: L-type Ca^2+ channels at the surface of hippocampal pyramidal neurons; settings: chelating intracellular Ca^2+, ref [27]; cited from earlier work

Row | effect of mutation on apoCaM binding (apoCaM) | Compound | reduction in surface labeling of HA-epitope [1] | surface expression by biotinylation relative to WT [2] | Erev (equilibrium/reversal potential) (CaV1.2) [mV] | Gmax (maximum conductance) (CaV1.2) | V1/2 (half-activation voltage) (CaV1.2) | current density relative to WT (CaV1.2) | shift of V1/2 relative to WT (CaV1.2) | behavioral effect (L-type channel) | percentage of anti-HA and CFP co-positive events relative to WT ([1]; PI-negative, CFP-positive cells, normalized to WT) | prevalence of L-type Ca2+ channels at the surface [3]
1 |  | K1647A: fluorescein-labeled α11.2 IQ domain peptide (AAs 1644-1668), K1647A mutant | ~ 35% | significant decreases in surface expression | 69.2 ± 1.3 | 0.09 ± 0.01 | 1.1 ± 1.4 mV | significantly reduced current density | did not reach statistical significance |  |  | 
2 |  | COC(=O)C1=C(C)NC(C)=C([N+](=O)[O-])C1c1ccccc1C(F)(F)F (stereo not drawn) [BayK8644] |  |  |  |  |  |  |  | depressant-like behavior |  | 
3 | did not affect apoCaM binding | F1648A: fluorescein-labeled α11.2 IQ domain peptide (AAs 1644-1668), F1648A mutant |  | did not exhibit statistically significant differences | 73.5 ± 1.7 | 0.26 ± 0.02 | 3.0 ± 1.5 mV | did not show a significant reduction |  |  |  | 
4 | did not affect apoCaM binding | Q1655A: fluorescein-labeled α11.2 IQ domain peptide (AAs 1644-1668), Q1655A mutant |  | did not exhibit statistically significant differences | 67.2 ± 2.7 | 0.25 ± 0.02 | −2.6 ± 1.6 mV | did not show a significant reduction |  |  | not observed | 
5 |  | Y1649A: fluorescein-labeled α11.2 IQ domain peptide (AAs 1644-1668), Y1649A mutant | ~ 35% | significant decreases in surface expression | 66.5 ± 2.9 | 0.08 ± 0.01 |  | significantly reduced current density | quite pronounced and significant |  |  | 
6 |  | O=C(O)CN(CC(=O)O)c1ccccc1OCCOc1ccccc1N(CC(=O)O)CC(=O)O [BAPTA] |  |  |  |  |  |  |  |  |  | increased the prevalence of L-type Ca^2+ channels at the surface

Row | Compound | effect of mutation on apoCaM binding (apoCaM) | reduction in surface labeling of HA-epitope [1] | surface expression by biotinylation relative to WT [2] | Erev (equilibrium/reversal potential) (CaV1.2) [mV] | Gmax (maximum conductance) (CaV1.2) | V1/2 (half-activation voltage) (CaV1.2) | current density relative to WT (CaV1.2) | shift of V1/2 relative to WT (CaV1.2) | behavioral effect (L-type channel) | percentage of anti-HA and CFP co-positive events relative to WT ([1]; PI-negative, CFP-positive cells, normalized to WT) | prevalence of L-type Ca2+ channels at the surface [3]
7 | I1654A: fluorescein-labeled α11.2 IQ domain peptide (AAs 1644-1668), I1654A mutant | affected apoCaM binding; also recorded: reduced binding affinity to apoCaM | ~ 35% | significant decreases in surface expression | 75.7 ± 1.7 | 0.15 ± 0.01 | 11.2 ± 1.5*** mV | significantly reduced current density | quite pronounced and significant |  |  | 
